pIC50, pKi: −log10 of the molar value.
Experiments:
Plasma [1] = test: Metabolic stability in mouse plasma after 2 hrs; type: ADME, cell-free
Procedure, shortened: (§1)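 Stability followed in human, rat or mouse plasma over a 2-hour time course.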

Plasma [2] = test: Metabolic stability in human plasma after 2 hrs; type: ADME, cell-free; procedure, shortened: as §1
[3] = biological target: Kappa-type opioid receptor (Homo sapiens, UniProt P41145); test: Inhibition of kappa-type opioid receptor (unknown origin)
Procedure, shortened: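 Radioligand panel screening was run through the NIMH Psychoactive Drug Screening Program with compounds at 5 µM.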

[4] = biological target: Glutamate receptor ionotropic, NMDA 2A (Rattus norvegicus, UniProt P35439+Q00959); test: Negative allosteric modulation of recombinant rat GluN2A receptor expressed in Xenopus laevis oocytes by two-electrode voltage clamp method; type: cell-based, Oocyte
Procedure, shortened: (§2)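 Two-electrode voltage clamp of Xenopus oocytes expressing rat GluN1 with GluN2A, 2B, 2C or 2D. Holding potential −40 mV in recording solution (mM: 90 NaCl, 1 KCl, 0.5 BaCl2, 0.005 EDTA, 10 HEPES, pH 7.4, 23 °C). Compounds diluted from 20 mM DMSO stocks to 0.05–0.1% final DMSO. IC50 from a Hill fit to the averaged composite concentration–response curve, 5–24 oocytes from 2–4 frogs.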

[5] = biological target: Glutamate receptor ionotropic, NMDA 2B (Rattus norvegicus, UniProt P35439+Q00960); test: Negative allosteric modulation of recombinant rat GluN2B receptor expressed in Xenopus laevis oocytes by two-electrode voltage clamp method; type: cell-based, Oocyte; procedure, shortened: as §2
[6] = biological target: Glutamate receptor ionotropic, NMDA 2C (Rattus norvegicus, UniProt P35439+Q00961); test: Negative allosteric modulation of recombinant rat GluN2C receptor expressed in Xenopus laevis oocytes by two-electrode voltage clamp method; type: cell-based, Oocyte; procedure, shortened: as §2
Rattus norvegicus = organism: Rattus norvegicus; test: Selectivity ratio of IC50 for recombinant rat GluN2A receptor to IC50 for recombinant rat GluN2D receptor
Procedure, shortened: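 Rat GluN1 co-expressed with GluN2A, GluN2B or GluN2D in Xenopus oocytes. Two-electrode voltage clamp at −40 mV in 90 NaCl, 1 KCl, 0.5 BaCl2, 0.005 EDTA, 10 HEPES (mM), pH 7.4, 23 °C; final DMSO 0.1–0.05%. IC50s came from Hill fits to averaged composite concentration-response curves (5–24 oocytes, 2–4 frogs). Ratio is GluN2A or GluN2B IC50 over GluN2D IC50.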

[7] = biological target: P2X purinoceptor 2 (Rattus norvegicus) (UniProt P49653); test: Inhibition of rat purinergic receptor P2X subunit-2 expressed in Xenopus laevis oocytes assessed as inhibition of ATP-induced current at 3 uM by two-electrode voltage clamp method; values are per cent of control; conditions: Oocyte
[8] = biological target: Glutamate receptor 4 (Homo sapiens) (UniProt P48058); test: Inhibition of GluA4 receptor (unknown origin) expressed in Xenopus laevis oocytes assessed as inhibition of glutamate-induced current at 3 uM by two-electrode voltage clamp method; values are per cent of control; conditions: Oocyte
[9] = biological target: Glutamate receptor 1 (Homo sapiens) (UniProt P42261); test: Inhibition of GluA1 receptor (unknown origin) expressed in Xenopus laevis oocytes assessed as inhibition of glutamate-induced current at 3 uM by two-electrode voltage clamp method; values are per cent of control; conditions: Oocyte
[10] = biological target: Ionotropic glutamate receptor kainate 2/5 (Homo sapiens) (UniProt Q16478+Q13002); test: Inhibition of GluK2/GluK5 receptor (unknown origin) expressed in Xenopus laevis oocytes assessed as inhibition of AMPA-induced current at 3 uM by two-electrode voltage clamp method; values are per cent of control; conditions: Oocyte
[11] = biological target: P2X purinoceptor 2 (Homo sapiens) (UniProt Q9UBL9); test: Inhibition of human purinergic receptor P2X subunit-2 expressed in Xenopus laevis oocytes assessed as inhibition of ATP-induced current at 3 uM by two-electrode voltage clamp method; values are per cent of control; conditions: Oocyte
[12] = biological target: Gamma-aminobutyric acid receptor subunit rho-1 (Homo sapiens) (UniProt P24046); test: Inhibition of human GABA C receptor subunit rho-1 receptor expressed in Xenopus laevis oocytes assessed as inhibition of GABA-induced current at 3 uM by two-electrode voltage clamp method; values are per cent of control; conditions: Oocyte
[13] = biological target: Ionotropic glutamate receptor NMDA 1/2D (Homo sapiens) (UniProt Q05586+O15399); test: Inhibition of GluN1/GluN2D receptor (unknown origin) expressed in Xenopus laevis oocytes assessed as inhibition of glutamate/glycine-induced current at 3 uM by two-electrode voltage clamp method; values are per cent of control; conditions: Oocyte
[14] = biological target: Ionotropic glutamate receptor NMDA 1/2C (Homo sapiens) (UniProt Q05586+Q14957); test: Inhibition of GluN1/GluN2C receptor (unknown origin) expressed in Xenopus laevis oocytes assessed as inhibition of glutamate/glycine-induced current at 3 uM by two-electrode voltage clamp method; values are per cent of control; conditions: Oocyte
[15] = biological target: Glutamate NMDA receptor; GRIN1/GRIN2B (Homo sapiens) (UniProt Q05586+Q13224); test: Inhibition of GluN1/GluN2B receptor (unknown origin) expressed in Xenopus laevis oocytes assessed as inhibition of glutamate/glycine-induced current at 3 uM by two-electrode voltage clamp method; values are per cent of control; conditions: Oocyte
[16] = biological target: Glycine receptor subunit alpha-1 (Homo sapiens) (UniProt P23415); test: Inhibition of glycine receptor subunit alpha-1 (unknown origin) expressed in Xenopus laevis oocytes assessed as inhibition of glycine-induced current at 3 uM by two-electrode voltage clamp method; values are per cent of control; conditions: Oocyte
[17] = biological target: Neuronal acetylcholine receptor subunit alpha-7 (Homo sapiens) (UniProt P36544); test: Inhibition of human nicotinic acetylcholine receptor subunit alpha-7 expressed in Xenopus laevis oocytes assessed as inhibition of acetylcholine-induced current at 3 uM by two-electrode voltage clamp method; values are per cent of control; conditions: Oocyte
[18] = biological target: Neuronal acetylcholine receptor; alpha3/beta4 (Homo sapiens) (UniProt P30926+P32297); test: Inhibition of human nicotinic acetylcholine receptor subunit alpha-3 beta-4 expressed in Xenopus laevis oocytes assessed as inhibition of acetylcholine-induced current at 3 uM by two-electrode voltage clamp method; values are per cent of control; conditions: Oocyte
Oocyte = test: Inhibition of gamma-aminobutyric acid receptor A […] (unknown origin) expressed in Xenopus laevis oocytes assessed as inhibition of GABA-induced current at 3 uM by two-electrode voltage clamp method; values are per cent of control; conditions: Homo sapiens
[19] = biological target: Neuronal acetylcholine receptor; alpha9/alpha10 (Homo sapiens) (UniProt Q9UGM1+Q9GZZ6); test: Inhibition of nicotinic acetylcholine receptor subunit alpha-9 alpha-10 (unknown origin) expressed in Xenopus laevis oocytes assessed as inhibition of acetylcholine-induced current at 3 uM by two-electrode voltage clamp method; values are per cent of control; conditions: Oocyte

Chain of Glutamate receptor 1 (Homo sapiens) (P42261 whole entry): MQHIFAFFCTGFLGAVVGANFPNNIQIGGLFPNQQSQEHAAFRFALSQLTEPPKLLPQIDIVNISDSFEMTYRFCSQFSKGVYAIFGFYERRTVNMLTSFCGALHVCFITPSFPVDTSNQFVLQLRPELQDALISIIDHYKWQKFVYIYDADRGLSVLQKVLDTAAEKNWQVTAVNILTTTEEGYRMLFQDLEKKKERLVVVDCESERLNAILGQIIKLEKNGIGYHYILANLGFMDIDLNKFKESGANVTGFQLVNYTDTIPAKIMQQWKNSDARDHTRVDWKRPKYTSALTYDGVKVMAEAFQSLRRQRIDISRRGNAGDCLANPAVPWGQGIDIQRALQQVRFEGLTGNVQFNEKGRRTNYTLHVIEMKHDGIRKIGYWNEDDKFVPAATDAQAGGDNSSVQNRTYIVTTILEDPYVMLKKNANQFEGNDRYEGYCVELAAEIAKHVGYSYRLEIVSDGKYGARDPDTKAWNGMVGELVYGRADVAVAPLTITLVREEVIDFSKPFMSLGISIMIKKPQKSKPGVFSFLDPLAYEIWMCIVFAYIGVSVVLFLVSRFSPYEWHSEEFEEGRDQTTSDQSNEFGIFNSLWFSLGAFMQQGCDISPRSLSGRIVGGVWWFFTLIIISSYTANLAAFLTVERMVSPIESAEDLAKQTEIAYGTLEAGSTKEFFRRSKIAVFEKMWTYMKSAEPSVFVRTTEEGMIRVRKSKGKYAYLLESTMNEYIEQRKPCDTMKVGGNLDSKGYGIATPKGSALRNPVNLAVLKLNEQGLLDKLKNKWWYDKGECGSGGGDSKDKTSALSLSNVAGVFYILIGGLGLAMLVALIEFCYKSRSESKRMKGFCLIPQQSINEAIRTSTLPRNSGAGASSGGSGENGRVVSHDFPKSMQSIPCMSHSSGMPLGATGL
Chain of P2X purinoceptor 2 (Rattus norvegicus) (P49653 whole entry): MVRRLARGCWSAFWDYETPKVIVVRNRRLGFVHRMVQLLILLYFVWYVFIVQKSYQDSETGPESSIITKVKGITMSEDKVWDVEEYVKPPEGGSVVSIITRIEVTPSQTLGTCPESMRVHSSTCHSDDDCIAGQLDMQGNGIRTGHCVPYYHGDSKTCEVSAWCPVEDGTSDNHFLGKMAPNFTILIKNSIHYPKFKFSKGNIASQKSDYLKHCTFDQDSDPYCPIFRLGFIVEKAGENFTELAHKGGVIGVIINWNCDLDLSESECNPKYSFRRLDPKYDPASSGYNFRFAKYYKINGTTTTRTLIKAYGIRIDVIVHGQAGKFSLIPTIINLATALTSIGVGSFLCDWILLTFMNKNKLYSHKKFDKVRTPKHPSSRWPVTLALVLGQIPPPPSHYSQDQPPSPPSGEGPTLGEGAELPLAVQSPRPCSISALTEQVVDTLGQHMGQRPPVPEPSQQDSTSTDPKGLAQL
Chain of Glutamate receptor ionotropic, NMDA 2A (Q00959 whole entry, one chain of several): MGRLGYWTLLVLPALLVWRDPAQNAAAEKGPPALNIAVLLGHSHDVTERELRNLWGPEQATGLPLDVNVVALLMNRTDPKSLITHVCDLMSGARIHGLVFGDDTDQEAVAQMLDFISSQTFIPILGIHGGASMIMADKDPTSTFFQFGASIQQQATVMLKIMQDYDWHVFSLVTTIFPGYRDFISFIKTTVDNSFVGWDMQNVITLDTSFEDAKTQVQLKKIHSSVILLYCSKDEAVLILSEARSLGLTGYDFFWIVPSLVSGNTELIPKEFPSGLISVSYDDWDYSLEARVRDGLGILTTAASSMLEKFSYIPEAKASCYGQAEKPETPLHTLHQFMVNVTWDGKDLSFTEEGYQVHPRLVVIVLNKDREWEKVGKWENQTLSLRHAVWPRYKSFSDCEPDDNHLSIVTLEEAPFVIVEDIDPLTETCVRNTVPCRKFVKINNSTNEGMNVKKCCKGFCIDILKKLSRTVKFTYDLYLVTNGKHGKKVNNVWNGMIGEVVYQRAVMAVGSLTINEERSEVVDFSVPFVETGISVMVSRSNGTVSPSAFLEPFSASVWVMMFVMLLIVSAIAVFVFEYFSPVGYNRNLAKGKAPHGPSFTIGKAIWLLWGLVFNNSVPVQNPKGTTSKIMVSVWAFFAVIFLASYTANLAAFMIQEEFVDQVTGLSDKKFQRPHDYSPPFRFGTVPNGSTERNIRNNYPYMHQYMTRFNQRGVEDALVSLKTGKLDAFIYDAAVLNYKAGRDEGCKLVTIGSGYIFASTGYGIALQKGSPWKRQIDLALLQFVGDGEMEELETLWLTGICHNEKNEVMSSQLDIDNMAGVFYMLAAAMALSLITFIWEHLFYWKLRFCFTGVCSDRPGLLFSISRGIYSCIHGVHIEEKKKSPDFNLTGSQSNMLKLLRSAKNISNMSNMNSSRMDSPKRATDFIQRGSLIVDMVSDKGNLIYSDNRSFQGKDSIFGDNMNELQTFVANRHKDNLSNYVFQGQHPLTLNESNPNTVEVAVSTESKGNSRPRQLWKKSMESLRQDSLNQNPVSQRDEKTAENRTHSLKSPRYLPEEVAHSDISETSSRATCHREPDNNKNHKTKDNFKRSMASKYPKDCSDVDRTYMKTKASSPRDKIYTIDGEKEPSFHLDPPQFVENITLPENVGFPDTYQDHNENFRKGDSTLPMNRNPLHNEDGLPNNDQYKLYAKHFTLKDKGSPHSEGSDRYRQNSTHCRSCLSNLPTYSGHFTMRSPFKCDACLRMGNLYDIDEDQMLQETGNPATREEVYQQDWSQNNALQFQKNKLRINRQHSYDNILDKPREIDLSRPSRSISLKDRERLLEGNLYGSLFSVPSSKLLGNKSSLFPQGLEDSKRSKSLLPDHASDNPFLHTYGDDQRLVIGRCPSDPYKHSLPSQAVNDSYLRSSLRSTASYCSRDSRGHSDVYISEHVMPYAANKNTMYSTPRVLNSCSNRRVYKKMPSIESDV
Chain of Glutamate receptor ionotropic, NMDA 2B (Q00960 whole entry, one chain of several): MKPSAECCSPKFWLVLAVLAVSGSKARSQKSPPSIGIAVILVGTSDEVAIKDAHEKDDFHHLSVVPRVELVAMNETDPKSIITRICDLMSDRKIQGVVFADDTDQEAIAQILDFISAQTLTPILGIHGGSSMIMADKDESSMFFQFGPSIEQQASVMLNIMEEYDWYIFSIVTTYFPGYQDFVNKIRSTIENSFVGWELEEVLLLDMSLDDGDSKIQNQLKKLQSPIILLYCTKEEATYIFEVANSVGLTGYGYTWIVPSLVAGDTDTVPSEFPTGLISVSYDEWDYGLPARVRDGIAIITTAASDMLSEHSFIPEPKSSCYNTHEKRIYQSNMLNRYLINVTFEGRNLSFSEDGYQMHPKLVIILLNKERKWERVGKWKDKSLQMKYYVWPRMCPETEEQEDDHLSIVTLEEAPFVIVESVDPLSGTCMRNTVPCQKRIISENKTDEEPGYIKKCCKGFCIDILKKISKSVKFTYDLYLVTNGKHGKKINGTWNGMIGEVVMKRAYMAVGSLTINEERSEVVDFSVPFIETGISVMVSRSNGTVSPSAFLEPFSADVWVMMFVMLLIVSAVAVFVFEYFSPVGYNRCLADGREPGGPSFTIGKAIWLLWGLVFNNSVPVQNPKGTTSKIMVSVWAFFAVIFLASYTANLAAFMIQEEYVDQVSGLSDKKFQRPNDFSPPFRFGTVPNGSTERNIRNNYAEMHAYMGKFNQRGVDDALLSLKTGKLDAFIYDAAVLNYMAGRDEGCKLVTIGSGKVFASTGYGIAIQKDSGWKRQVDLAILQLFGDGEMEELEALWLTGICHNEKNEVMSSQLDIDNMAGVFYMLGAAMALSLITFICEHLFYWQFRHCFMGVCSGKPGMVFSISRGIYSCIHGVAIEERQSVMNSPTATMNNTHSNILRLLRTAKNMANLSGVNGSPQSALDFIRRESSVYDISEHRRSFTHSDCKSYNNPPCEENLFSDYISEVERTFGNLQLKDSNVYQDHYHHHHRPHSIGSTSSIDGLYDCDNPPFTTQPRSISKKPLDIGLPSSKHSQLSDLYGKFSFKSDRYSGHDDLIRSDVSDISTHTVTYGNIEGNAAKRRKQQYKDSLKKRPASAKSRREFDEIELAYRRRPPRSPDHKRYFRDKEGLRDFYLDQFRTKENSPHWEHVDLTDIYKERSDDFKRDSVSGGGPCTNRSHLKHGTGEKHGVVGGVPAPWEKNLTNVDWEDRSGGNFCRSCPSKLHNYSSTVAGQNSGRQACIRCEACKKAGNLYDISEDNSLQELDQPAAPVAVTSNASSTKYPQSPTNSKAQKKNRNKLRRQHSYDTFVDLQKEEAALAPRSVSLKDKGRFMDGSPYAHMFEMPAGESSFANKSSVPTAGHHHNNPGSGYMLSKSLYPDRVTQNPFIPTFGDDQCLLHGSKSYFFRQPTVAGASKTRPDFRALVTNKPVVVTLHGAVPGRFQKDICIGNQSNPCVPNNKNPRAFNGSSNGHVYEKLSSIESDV
Chain of Gamma-aminobutyric acid receptor subunit rho-1 (Homo sapiens) (P24046 whole entry): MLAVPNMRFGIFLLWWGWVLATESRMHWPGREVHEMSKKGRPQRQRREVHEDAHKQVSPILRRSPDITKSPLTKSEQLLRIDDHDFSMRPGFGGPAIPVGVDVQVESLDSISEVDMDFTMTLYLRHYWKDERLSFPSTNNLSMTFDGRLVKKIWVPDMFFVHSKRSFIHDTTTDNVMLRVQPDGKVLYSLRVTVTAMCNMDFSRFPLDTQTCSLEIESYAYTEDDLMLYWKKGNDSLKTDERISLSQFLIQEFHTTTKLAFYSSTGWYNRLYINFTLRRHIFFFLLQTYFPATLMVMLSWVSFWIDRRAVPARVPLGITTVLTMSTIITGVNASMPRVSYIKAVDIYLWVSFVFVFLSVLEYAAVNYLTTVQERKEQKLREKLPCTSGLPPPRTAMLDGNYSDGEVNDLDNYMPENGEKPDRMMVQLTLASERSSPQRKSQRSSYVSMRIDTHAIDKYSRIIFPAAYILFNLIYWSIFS

Compound	Stability (Plasma [1])	Stability (Plasma [2])	pKi [3]	pIC50 [4]	pIC50 [5]	pIC50 [6]	Ratio IC50 (Rattus norvegicus)	residual activity [7]	residual activity [8]	residual activity [9]	residual activity [10]	residual activity [11]	residual activity [12]	residual activity [13]	residual activity [14]	residual activity [15]	residual activity [16]	residual activity [17]	residual activity [18]	residual activity (Oocyte)	further results
O=C(O)CCC(=O)N1N=C(c2c(-c3ccc(Cl)cc3)c3ccccc3[nH]c2=O)CC1c1ccc(Cl)cc1 (racemic)	Stable	Stable	< 5.00	4.68	4.66	6.11	48	97%	96%	97%	97%	113%	99%	14%	21%	79%	101%	82%	77%	97%	residual activity [19]: 67%
O=C(O)/C=C/C(=O)N1N=C(c2c(-c3ccc(Br)cc3)c3ccccc3[nH]c2=O)CC1c1ccc(Cl)cc1 (racemic)	Stable	Stable	< 5.00	5.37	4.92	6.70	23	96%	97%	99%	95%	100%	97%	14%	26%	98%	99%	64%	87%	95%	residual activity [19]: 72%
